Experiments:
Type in all cases: functional
U-251 = assay: Growth inhibition of human U251 cells incubated for 48 hrs by sulforhodamine B assay; conditions: U-251, 48 h
Procedure, shortened: (§1)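 NCI-60 screen run at NCI. Cells grown in RPMI medium with 5% FBS and 2 mM L-glutamine, plated at 5,000–40,000 cells/well, and preincubated 24 h at 37 °C. Time-zero plates were TCA-fixed. Compounds came from DMSO stocks and were tested at five concentrations from 10^-4 to 10^-8 M for 48 h. Cells were then TCA-fixed, stained with 0.4% SRB, and OD read at 515 nm. GI50 is the concentration giving a 50% reduction in net protein increase versus control.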

HCC 2998 = assay: Growth inhibition of human HCC2998 cells incubated for 48 hrs by sulforhodamine B assay; conditions: HCC 2998, 48 h
Procedure, shortened: (§2)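 NCI-60 screen. Compounds were dosed at five concentrations spanning 10^-4 to 10^-8 M for 48 h at 37 °C. Cells were TCA-fixed, stained with 0.4% SRB and read at 515 nm against time-zero and vehicle controls. GI50 is the concentration giving a 50% reduction in net protein increase.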

SF-295 = assay: Growth inhibition of human SF295 cells incubated for 48 hrs by sulforhodamine B assay; conditions: SF-295, 48 h; procedure, shortened: as §2
HCT-116 = assay: Growth inhibition of human HCT116 cells incubated for 48 hrs by sulforhodamine B assay; conditions: HCT-116, 48 h; procedure, shortened: as §2
A498 = assay: Growth inhibition of human A498 cells incubated for 48 hrs by sulforhodamine B assay; conditions: A498, 48 h; procedure, shortened: as §2
Malme-3M = assay: Growth inhibition of human MALME-3M cells incubated for 48 hrs by sulforhodamine B assay; procedure, shortened: as §2
SF-268 = assay: Growth inhibition of human SF268 cells incubated for 48 hrs by sulforhodamine B assay; conditions: SF-268, 48 h; procedure, shortened: as §2
[1] = Cytotoxicity against human M9-ENL1 cells assessed as reduction in cell viability by trypan blue staining-based assay
Procedure, shortened: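 M9-ENL1 AML cells (MLL-ENL-transduced human blood cells) plated at 10^6 cells/mL in alpha-MEM with 5% human plasma, 20% FBS, SCF, IL-3, IL-7 and FLT3. Drug diluted from DMSO stock into PBS, final DMSO ≤0.5%. After 24 h exposure, dead cells assessed by trypan blue and by flow cytometry (Annexin V/PI or Annexin V/7-AAD). Viability normalized to vehicle; EC50 from dose-response curves; triplicate.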

UACC-62 = assay: Growth inhibition of human UACC62 cells incubated for 48 hrs by sulforhodamine B assay; conditions: UACC-62, 48 h; procedure, shortened: as §1
RXF 393 = assay: Growth inhibition of human RXF393 cells incubated for 48 hrs by sulforhodamine B assay; conditions: RXF 393, 48 h; procedure, shortened: as §2
SF-539 = assay: Growth inhibition of human SF539 cells incubated for 48 hrs by sulforhodamine B assay; conditions: SF-539, 48 h; procedure, shortened: as §2
OVCAR-5 = assay: Growth inhibition of human OVCAR5 cells incubated for 48 hrs by sulforhodamine B assay; conditions: OVCAR-5, 48 h; procedure, shortened: as §2
MOLT-4 = assay: Growth inhibition of human MOLT4 cells incubated for 48 hrs by sulforhodamine B assay; conditions: MOLT-4, 48 h; procedure, shortened: as §2
RPMI-8226 = assay: Growth inhibition of human RPMI8226 cells incubated for 48 hrs by sulforhodamine B assay; conditions: RPMI-8226, 48 h; procedure, shortened: as §2
SK-OV-3 = assay: Growth inhibition of human SKOV3 cells incubated for 48 hrs by sulforhodamine B assay; conditions: SK-OV-3, 48 h; procedure, shortened: as §2
NCI/ADR-RES = assay: Growth inhibition of human NCI/ADR-RES cells incubated for 48 hrs by sulforhodamine B assay; procedure, shortened: as §2
UO-31 = assay: Growth inhibition of human UO31 cells incubated for 48 hrs by sulforhodamine B assay; conditions: UO-31, 48 h; procedure, shortened: as §1
LOX IMVI = assay: Growth inhibition of human LOXIMVI cells incubated for 48 hrs by sulforhodamine B assay; procedure, shortened: as §2
NCI-H322M = assay: Growth inhibition of human NCI-H322M cells incubated for 48 hrs by sulforhodamine B assay; procedure, shortened: as §2
SN12C = assay: Growth inhibition of human SN12C cells incubated for 48 hrs by sulforhodamine B assay; procedure, shortened: as §2
SNB-19 = assay: Growth inhibition of human SNB19 cells incubated for 48 hrs by sulforhodamine B assay; conditions: SNB-19, 48 h; procedure, shortened: as §1
CCRF-CEM = assay: Growth inhibition of human CCRF-CEM cells incubated for 48 hrs by sulforhodamine B assay; procedure, shortened: as §2
HL-60(TB) = assay: Growth inhibition of human HL-60(TB) cells incubated for 48 hrs by sulforhodamine B assay; conditions: HL-60, 48 h
Procedure, shortened: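 Performed at NCI's 60-line screen. Cells grown in RPMI with 5% FBS and 2 mM L-glutamine, plated 5,000–40,000 cells/well and incubated 24 h at 37 °C before compound addition. DMSO stocks were diluted in medium with gentamicin, and five concentrations spanning 10^-4 to 10^-8 M were tested. Exposure was 48 h. Cells were fixed with TCA, stained with SRB, and read at 515 nm. GI50 taken from log dose-response curves as 50% reduction in net protein increase versus control.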

KM12 = assay: Growth inhibition of human KM12 cells incubated for 48 hrs by sulforhodamine B assay; conditions: KM12, 48 h; procedure, shortened: as §2
HCT-15 = assay: Growth inhibition of human HCT15 cells incubated for 48 hrs by sulforhodamine B assay; conditions: HCT-15, 48 h; procedure, shortened: as §2
OVCAR-8 = assay: Growth inhibition of human OVCAR8 cells incubated for 48 hrs by sulforhodamine B assay; conditions: OVCAR-8, 48 h; procedure, shortened: as §2
UACC-257 = assay: Growth inhibition of human UACC257 cells incubated for 48 hrs by sulforhodamine B assay; conditions: UACC-257, 48 h; procedure, shortened: as §1
NCI-H226 = assay: Growth inhibition of human NCI-H226 cells incubated for 48 hrs by sulforhodamine B assay; conditions: NCI-H226, 48 h; procedure, shortened: as §2
SK-MEL-28 = assay: Growth inhibition of human SK-MEL-28 cells incubated for 48 hrs by sulforhodamine B assay; conditions: SK-MEL-28, 48 h; procedure, shortened: as §2
HOP-92 = assay: Growth inhibition of human HOP92 cells incubated for 48 hrs by sulforhodamine B assay; conditions: HOP-92, 48 h; procedure, shortened: as §2
NCI-H23 = assay: Growth inhibition of human NCI-H23 cells incubated for 48 hrs by sulforhodamine B assay; conditions: NCI-H23, 48 h; procedure, shortened: as §2
A549 = assay: Growth inhibition of human A549/ATCC cells incubated for 48 hrs by sulforhodamine B assay; conditions: A549, 48 h; procedure, shortened: as §2
HT-29 = assay: Growth inhibition of human HT-29 cells incubated for 48 hrs by sulforhodamine B assay; conditions: HT-29, 48 h; procedure, shortened: as §2
MCF7 = assay: Growth inhibition of human MCF7 cells incubated for 48 hrs by sulforhodamine B assay; conditions: MCF7, 48 h; procedure, shortened: as §2
K562 = assay: Growth inhibition of human K562 cells incubated for 48 hrs by sulforhodamine B assay; conditions: K562, 48 h; procedure, shortened: as §2
NCI-H460 = assay: Growth inhibition of human NCI-H460 cells incubated for 48 hrs by sulforhodamine B assay; conditions: NCI-H460, 48 h; procedure, shortened: as §2
NCI-H522 = assay: Growth inhibition of human NCI-H522 cells incubated for 48 hrs by sulforhodamine B assay; conditions: NCI-H522, 48 h; procedure, shortened: as §2

| Compound | GI50 (U-251) [nM] | GI50 (HCC 2998) [nM] | GI50 (SF-295) [nM] | GI50 (HCT-116) [nM] | GI50 (A498) [nM] | GI50 (Malme-3M) [nM] | GI50 (SF-268) [nM] | EC50 [1] [nM] | GI50 (UACC-62) [nM] | GI50 (RXF 393) [nM] | GI50 (SF-539) [nM] | GI50 (OVCAR-5) [nM] | GI50 (MOLT-4) [nM] | GI50 (RPMI-8226) [nM] | GI50 (SK-OV-3) [nM] | GI50 (NCI/ADR-RES) [nM] | GI50 (UO-31) [nM] | GI50 (LOX IMVI) [nM] | GI50 (NCI-H322M) [nM] | GI50 (SN12C) [nM] | also measured |
| --- | --- | --- | --- | --- | --- | --- | --- | --- | --- | --- | --- | --- | --- | --- | --- | --- | --- | --- | --- | --- | --- |
| C=C1C(=O)O[C@@H]2[C@H]3O[C@]3(C)CC/C=C(/COC(=O)c3cc4cc(F)ccc4[nH]3)CC[C@@H]12 | 1820 | 2020 | 7100 | 1500 | 3350 | 1670 | 1620 | 2800 | 1890 | 1470 | 1550 | 1770 | 2260 | 2000 | 11600 | 1980 | 1200 | 1050 | 2690 | 1850 | GI50 (SNB-19): 5040 nM; GI50 (CCRF-CEM): 910 nM; GI50 (HL-60(TB)): 2070 nM; GI50 (KM12): 1980 nM; GI50 (HCT-15): 1150 nM; GI50 (OVCAR-8): 2170 nM; GI50 (UACC-257): 2280 nM; GI50 (NCI-H226): 1760 nM; GI50 (SK-MEL-28): 1790 nM; GI50 (HOP-92): 1380 nM; GI50 (NCI-H23): 1900 nM; GI50 (A549): 3080 nM; GI50 (HT-29): 1130 nM; GI50 (MCF7): 1020 nM; GI50 (K562): 2240 nM; GI50 (NCI-H460): 3040 nM; GI50 (NCI-H522): 1650 nM |
| C=C1C(=O)O[C@@H]2[C@H]3O[C@]3(C)CC/C=C(/COC(=O)c3cc4cc(Cl)ccc4[nH]3)CC[C@@H]12 | 1750 | 1400 | 3180 | 700 | 2650 | 1630 | 1440 | 3800 | 1670 | 1380 | 1440 | 1530 | 550 | 810 | 10200 | 1450 | 1210 | 810 | 4000 | 1700 | GI50 (SNB-19): 2910 nM; GI50 (CCRF-CEM): 390 nM; GI50 (HL-60(TB)): 440 nM; GI50 (KM12): 2150 nM; GI50 (HCT-15): 1000 nM; GI50 (OVCAR-8): 1340 nM; GI50 (UACC-257): 1700 nM; GI50 (NCI-H226): 1800 nM; GI50 (SK-MEL-28): 1580 nM; GI50 (HOP-92): 1250 nM; GI50 (NCI-H23): 1630 nM; GI50 (A549): 1690 nM; GI50 (HT-29): 1330 nM; GI50 (MCF7): 860 nM; GI50 (K562): 1140 nM; GI50 (NCI-H460): 1720 nM; GI50 (NCI-H522): 1590 nM |
| C=C1C(=O)O[C@@H]2[C@H]3O[C@]3(C)CC/C=C(/COC(=O)c3cc4ccccc4o3)CC[C@@H]12 | 1630 | 2470 | 5900 | 320 | 12900 | 1660 | 1560 | 2900 | 1680 | 1430 | 1450 | 1880 | 1770 | 710 | 16700 | 2590 | 1460 | 1420 | 5520 | 1780 | GI50 (SNB-19): 3160 nM; GI50 (CCRF-CEM): 330 nM; GI50 (HL-60(TB)): 1220 nM; GI50 (KM12): 2020 nM; GI50 (HCT-15): 1070 nM; GI50 (OVCAR-8): 2430 nM; GI50 (UACC-257): 1520 nM; GI50 (NCI-H226): 1740 nM; GI50 (SK-MEL-28): 1750 nM; GI50 (HOP-92): 1440 nM; GI50 (NCI-H23): 1980 nM; GI50 (A549): 2910 nM; GI50 (HT-29): 820 nM; GI50 (MCF7): 390 nM; GI50 (K562): 1150 nM; GI50 (NCI-H460): 2000 nM; GI50 (NCI-H522): 680 nM |
| C=C1C(=O)O[C@@H]2[C@H]3O[C@]3(C)CC/C=C(/COC(=O)c3cc4cc(OC)ccc4[nH]3)CC[C@@H]12 | 1600 | 1540 | 2420 | 420 | 1630 | 1610 | 1660 | 1800 | 1380 | 1140 | 1020 | 1770 | 1320 | 500 | 4900 | 1680 | 1120 | 300 | 1880 | 1770 | GI50 (SNB-19): 1570 nM; GI50 (CCRF-CEM): 340 nM; GI50 (HL-60(TB)): 320 nM; GI50 (KM12): 1540 nM; GI50 (HCT-15): 320 nM; GI50 (OVCAR-8): 1580 nM; GI50 (UACC-257): 1610 nM; GI50 (NCI-H226): 1570 nM; GI50 (SK-MEL-28): 1230 nM; GI50 (HOP-92): 440 nM; GI50 (NCI-H23): 1490 nM; GI50 (A549): 1660 nM; GI50 (HT-29): 350 nM; GI50 (MCF7): 340 nM; GI50 (K562): 560 nM; GI50 (NCI-H460): 1830 nM; GI50 (NCI-H522): 700 nM |

Reference: ChEMBL document CHEMBL4138104, “Indole carboxylic acid esters of melampomagnolide B are potent anticancer agents against both hematological and solid tumor cells” (Eur J Med Chem, 2017)
